# Experimental data taken from PMC4973392 (Angewandte Chemie (International ed. in English), 2016).
# Experiments:
# Ubc9 [1] = target: T1, Ubc9 (Homo sapiens, UniProt P63279); type: biochemical; conditions: SUMO-1 conjugation to peptide substrate
# Ubc9 [2] = target: T1, Ubc9; test: 1H-15N HSQC NMR chemical shift perturbation; type: binding
# Procedure, shortened: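 1H-15N HSQC spectra recorded with 200 μM Ubc9 in a solution saturated with the test compound. Chemical shifts of selected residues were compared between apo and compound-bound protein.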
# E1-SUMO thioester = target: T2, E1-SUMO thioester (Homo sapiens, UniProt Q9UBE0+Q9UBT2); test: E1-SUMO thioester formation with fluorescently labeled SUMO-1; type: biochemical; conditions: at relevant concentrations
# T2 sequence (Q9UBE0 1-346): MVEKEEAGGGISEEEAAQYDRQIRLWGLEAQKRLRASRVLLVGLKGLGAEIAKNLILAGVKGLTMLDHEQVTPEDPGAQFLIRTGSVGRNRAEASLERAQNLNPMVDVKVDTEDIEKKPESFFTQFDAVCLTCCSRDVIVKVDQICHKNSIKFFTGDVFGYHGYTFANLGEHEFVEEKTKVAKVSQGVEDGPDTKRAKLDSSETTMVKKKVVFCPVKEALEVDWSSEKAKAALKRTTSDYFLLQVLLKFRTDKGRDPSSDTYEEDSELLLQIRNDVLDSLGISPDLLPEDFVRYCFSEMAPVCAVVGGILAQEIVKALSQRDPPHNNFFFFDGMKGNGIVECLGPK
# T2 sequence (Q9UBT2 1-640): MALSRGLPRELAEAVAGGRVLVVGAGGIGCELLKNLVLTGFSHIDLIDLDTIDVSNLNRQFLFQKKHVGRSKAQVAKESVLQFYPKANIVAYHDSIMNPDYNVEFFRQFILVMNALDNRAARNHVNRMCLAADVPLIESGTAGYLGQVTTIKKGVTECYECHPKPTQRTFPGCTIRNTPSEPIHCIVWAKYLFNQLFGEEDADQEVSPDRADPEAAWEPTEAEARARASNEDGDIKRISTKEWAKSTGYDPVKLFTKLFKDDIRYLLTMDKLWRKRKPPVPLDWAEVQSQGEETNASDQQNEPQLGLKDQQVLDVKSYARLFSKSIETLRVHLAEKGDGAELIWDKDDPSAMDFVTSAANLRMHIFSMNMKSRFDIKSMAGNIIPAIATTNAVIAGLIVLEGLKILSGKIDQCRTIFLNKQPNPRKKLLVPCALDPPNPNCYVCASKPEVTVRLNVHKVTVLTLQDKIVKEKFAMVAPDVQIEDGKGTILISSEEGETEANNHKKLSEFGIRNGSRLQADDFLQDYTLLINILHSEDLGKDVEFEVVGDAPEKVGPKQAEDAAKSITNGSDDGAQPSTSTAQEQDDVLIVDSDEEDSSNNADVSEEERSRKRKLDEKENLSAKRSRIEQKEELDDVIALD
# Procedure, shortened: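 E1–SUMO thioester formation was followed using fluorescently labeled SUMO-1 in the presence of the test compound. The negative-control lane omitted E1.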
# E2-SUMO thioester = E2-SUMO thioester (Homo sapiens, UniProt P63279); test: E2-SUMO thioester formation with fluorescently labeled SUMO-1; type: biochemical; conditions: at concentrations that correlated well with the IC50
# RanGAP1 sumoylation = test: conjugation of SUMO to recombinant protein fragment of RanGAP1; type: biochemical
# IκBα sumoylation = test: conjugation of SUMO to full-length recombinant IκBα; type: biochemical
# Ubc9-K59A mutant = Ubc9-K59A mutant (Homo sapiens, UniProt P63279, K59A); test: sumoylation of fluorescent substrate peptide with Ubc9-K59A mutant; type: biochemical; conditions: at any concentration
# Ubc9-E42A mutant = Ubc9-E42A mutant (Homo sapiens, UniProt P63279, E42A); test: sumoylation of fluorescent substrate peptide with Ubc9-E42A mutant; type: biochemical; conditions: at any concentration
# Chain of Ubc9-E42A mutant (P63279 whole entry E42A): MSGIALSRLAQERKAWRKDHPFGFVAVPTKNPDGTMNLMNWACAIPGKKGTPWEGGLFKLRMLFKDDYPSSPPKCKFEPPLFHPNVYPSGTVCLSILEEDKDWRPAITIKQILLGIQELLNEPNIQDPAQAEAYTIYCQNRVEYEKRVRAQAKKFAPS
# T1 sequence (P63279 whole entry): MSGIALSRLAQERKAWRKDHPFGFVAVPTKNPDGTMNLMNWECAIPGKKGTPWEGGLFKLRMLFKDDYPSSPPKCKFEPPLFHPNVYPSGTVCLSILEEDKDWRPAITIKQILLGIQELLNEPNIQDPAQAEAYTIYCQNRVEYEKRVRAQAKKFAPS
# Chain of E2-SUMO thioester (P63279 whole entry, the tested form may be a part): as the sequence (P63279 whole entry) above
# Chain of Ubc9-K59A mutant (P63279 whole entry K59A): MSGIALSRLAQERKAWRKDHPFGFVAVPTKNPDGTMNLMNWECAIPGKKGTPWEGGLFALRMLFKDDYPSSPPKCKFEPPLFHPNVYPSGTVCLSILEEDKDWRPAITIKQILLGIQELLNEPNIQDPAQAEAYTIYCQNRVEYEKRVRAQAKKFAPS
smiles,measurement,setting,value
"Oc1ccccc1-c1ccccc1O [compound 1, 2,2′-bisphenol]",IC50,Ubc9 [1],5.8 ± 0.1 mM
same,binding to Ubc9 in solution (chemical shift perturbations),Ubc9 [2],specific binding
same,effect on formation of the E1-SUMO thioester,E1-SUMO thioester,no effect
same,effect on formation of the E2-SUMO thioester,E2-SUMO thioester,inhibited
same,effect on conjugation of SUMO to RanGAP1 fragment,RanGAP1 sumoylation,inhibited
same,effect on conjugation of SUMO to IκBα,IκBα sumoylation,inhibited
same,inhibition of Ubc9 K59A mutant,Ubc9-K59A mutant,neither mutant was inhibited
same,inhibition of Ubc9 E42A mutant,Ubc9-E42A mutant,neither mutant was inhibited
